Experimental data published in PubChem BioAssay.
The list shows a part of the results.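 Rule for the calls: active = substances whose mean melting-temperature shift, as a percentage of the reference inhibitor's shift, reaches about 5.3% (limit read from the data); inactive = the rest.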

Target: Carboxy-terminal domain RNA polymerase II polypeptide A small phosphatase 1 (Homo sapiens) (UniProt Q9GZU7)
Experiment: SCP1 melting temperature change from compounds – biophysical, differential scanning fluorimetry, orthogonal assay for Scp-1 inhibitor project, confirmation (AID 540329);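 note: 0% = Tm of DMSO wells and 100% = Tm with sodium orthovanadate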
Settings: Recombinant SCP1, Sypro Orange thermal shift Tm; at 40 µM; active compounds read high
Procedure, shortened: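 Technique: Protein melting followed by Sypro Orange dye fluorescence | Material: Scp-1 phosphatase domain | Input: Scp-1 protein added from a 10 µM stock solution | Measure: Melting temperature shift relative to vanadate | Times: 20-95 °C thermal ramp | Doses: One dose per compound, 10 mM stock | Benchmarks: Vanadate reference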

Carboxy-terminal domain RNA polymerase II polypeptide A small phosphatase 1 (Homo sapiens), sequence (Q9GZU7 76-261 limits assumed): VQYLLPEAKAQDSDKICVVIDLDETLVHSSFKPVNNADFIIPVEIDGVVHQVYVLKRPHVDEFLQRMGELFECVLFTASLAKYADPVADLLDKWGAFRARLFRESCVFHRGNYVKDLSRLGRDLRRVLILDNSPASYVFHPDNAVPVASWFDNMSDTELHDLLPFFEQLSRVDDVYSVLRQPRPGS

Thermal shift relative to vanadate control, inactive:
O=C(N/N=C/c1ccco1)c1ccc(C(=O)N/N=C/c2ccco2)o1 -14.3%
Nn1cnnc1N/N=C/c1cc([N+](=O)[O-])c(Cl)cc1Cl -3.64%
COc1ccc(OCC(=O)NNC(=O)c2ccc(-c3ccccc3)cc2)cc1 2.47%
CCc1ccc(NC(=O)CS(=O)CC(=O)NCCCc2ccccc2)cc1 (centres undefined) -12.5%
COc1ccc(Cl)cc1NC(=O)CCS(=O)(=O)c1ccc(Br)cc1 3.48%
C[N+](C)(C)CCNC(=O)c1cc[n+](Cc2ccccc2)c(/C=N/O)c1 -22.6%
Cc1ccc(SCC(=O)NC(=O)NCc2ccco2)c(C)c1 -1.14%
CNS(=O)(=O)c1cccc(C(=O)OCC(=O)N2c3ccccc3NC(=O)C2(C)C)c1 0.5%
O=C(COC(=O)CCC(=O)c1cccs1)NCc1ccco1 -2.74%
